VIM-2 inhibitor: blocks Pseudomonas aeruginosa VIM-2 metallo-beta-lactamase; purified VIM-2, nitrocefin hydrolysis, epi-absorbance fluorescence; inhibition, % at 5.6 µM; 0.89% of 290,000 active; AID 1527;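 active = inhibition above the mean of all tested compounds plus 3 SD, cutoff set per screening run, cut at about 7.5% in these data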;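 note: red hydrolysis product quenches plate fluorescence so inhibitors raise well fluorescence; 0% = enzyme with DMSO and 100% = DMSO without enzyme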
RanGTP-Imp inh: disruptors of Ran-importin-beta complex formation – biochemical, FRET, CFP-Ran, YFP-importin-beta, homogeneous, primary screen; 1.1% of 300,000 active; AID 2216; inhibition, % (test concentration not listed); cell-free CFP-Ran/YFP-importin-beta FRET ratio;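 active = more than half of the replicate wells show a fall in the fluorescence ratio signal beyond about 16%, limit read from the data, passing the limit was not always enough; inconclusive = exactly half of the replicate wells pass the set limit; inactive = fewer than half of replicates pass the limit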;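 note: 0% = DMSO wells and 100% = Ran loaded with GDP instead of GTP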
IMP-1 inh: blocks Pseudomonas aeruginosa IMP-1 metallo-beta-lactamase | purified IMP-1, nitrocefin hydrolysis, epi-absorbance fluorescence | inhibition, % at 5.6 µM | 0.45% of 290,000 active;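 active = inhibition above the mean plus 3 SD of all compounds in the same screening run, cut at about 4.5% in these data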;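 note: 0% = IMP-1 with DMSO and 100% = DMSO wells lacking enzyme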
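Material – recombinant IMP-1 enzyme, purified · Amount – IMP-1 0.2 nM before substrate addition · Medium – HEPES buffer pH 7.1 with ZnSO4 and Brij 35 · Timing – 25 °C, 15 min preincubation, 25 min reaction · Measured by – plate fluorescence quenching by hydrolysis product, ex 480/em 530 nm · Read-out – percent enzyme inhibition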
Runt-SMMHC FRET: blocks binding of human RUNX1 Runt domain to CBFb-SMMHC; Cerulean-Runt/Venus-CBFb-SMMHC FRET ratio 530/480, 1 h; inhibition, % at 20 µM; Q01196+Q13951; AID 1434; 0.74% of 220,000 active;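 active = mean inhibition across duplicate retests at 20 µM reaching about 50%, limit read from the data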;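 note: 0% = DMSO wells and 100% = wells with excess untagged CBFb-SMMHC; inhibitors lower the FRET ratio by blocking Runt binding to CBFb-SMMHC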
Target sequence (Q01196 whole entry, looked up, the tested form may be a part): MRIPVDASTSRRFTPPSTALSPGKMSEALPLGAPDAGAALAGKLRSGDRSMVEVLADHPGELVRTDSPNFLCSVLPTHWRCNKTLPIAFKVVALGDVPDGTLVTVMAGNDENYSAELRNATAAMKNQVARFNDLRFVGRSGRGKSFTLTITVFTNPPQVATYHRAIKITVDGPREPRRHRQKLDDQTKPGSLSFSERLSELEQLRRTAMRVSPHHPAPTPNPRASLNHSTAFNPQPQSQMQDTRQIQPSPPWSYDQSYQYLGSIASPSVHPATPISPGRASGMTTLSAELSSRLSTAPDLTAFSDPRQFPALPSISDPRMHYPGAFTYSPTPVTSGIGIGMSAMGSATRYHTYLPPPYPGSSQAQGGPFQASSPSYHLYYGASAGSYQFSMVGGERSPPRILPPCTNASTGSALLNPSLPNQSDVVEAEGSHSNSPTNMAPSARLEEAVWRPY
Target sequence (Q13951 whole entry, looked up, the tested form may be a part): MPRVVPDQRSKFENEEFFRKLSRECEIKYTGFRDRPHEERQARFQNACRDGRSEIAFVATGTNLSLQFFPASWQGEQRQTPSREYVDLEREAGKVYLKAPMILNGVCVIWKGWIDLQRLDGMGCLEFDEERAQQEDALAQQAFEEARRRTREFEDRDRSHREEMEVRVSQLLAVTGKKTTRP
Runt-CBFb FRET: Runt domain-CBFb interaction inhibition; Q01196+Q13951; Cerulean-Runt/Venus-CBFb FRET ratio 530/480, 1 h; inhibition, % at 20 µM; 0.46% of 220,000 active; AID 1496;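 active = inhibition over about 50% at 20 µM in the single-dose screen, limit read from the data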;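 note: 0% = DMSO wells and 100% = excess unlabeled CBFb competitor control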
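Assay system: Cerulean-tagged RUNX1 Runt domain (FRET donor) fusion protein / Amount: 100 nM each of Venus-CBFb and Cerulean-Runt domain / Medium: Tris buffer pH 7.5 with salts and BSA / Also added: Venus-CBFb 100 nM / Schedule: 1 h complex formation plus 1 h compound treatment, room temperature / Signal: FRET fluorescence / Read-out: loss of energy transfer signal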
* marks the source's active call; other numbers are inactive results; ? = inconclusive; · = no result given. Most compounds without a hit are left out; they make up all but 2.6% or so of the library.

SMILES | VIM-2 inhibitor | RanGTP-Imp inh | IMP-1 inh | Runt-SMMHC FRET | Runt-CBFb FRET
CCOCCc1nnc(NC(=O)C(C)Oc2ccccc2)s1 (stereo not given) | 1.4 | -1.2 | 1.0 | -2.5 | -0.8
CCn1cc([N+](=O)[O-])c(C(=O)Nc2ccn(Cc3ccccc3)n2)n1 | 11.5* | -4.3 | -2.9 | -1.1 | -1.0
O=C1CCNc2cc3ccccc3cc21 | -0.5 | 38.5* | -3.8 | 74.8* | 16.3
CN(C)S(=O)(=O)c1ccc(C(=O)OCC2CCCO2)cc1 (stereo not given) | -0.7 | 5.9 | 0.3 | · | ·
CCc1cc2c(CN3CCN(Cc4ccccc4)CC3)cc(=O)oc2cc1O | 3.7 | 87.7* | -4.2 | · | ·
Cc1cc(/C=C2\SC(=S)N(C)C2=O)c(C)n1-c1ccc(O)cc1 | 0.5 | 37.5* | -1.3 | -52.0 | -15.5
O=C(COc1ccc(Br)cc1)Nc1ccc(CN2CCOCC2)cc1 | -2.7 | -4.0 | -3.8 | · | ·
Cc1ccc(N(C)S(=O)(=O)c2ccc3c(c2)CC(C)N3C(=O)C2CC2)cc1 (stereo not given) | 0.4 | 50.9* | -1.4 | · | ·
O=C(Nc1ccc(F)cc1)c1ccc(NC(=O)C2CCCO2)cc1 (stereo not given) | -2.9 | 3.6 | 7.7* | · | ·
c1ccc(-c2nc(N3CCCCC3)nc3ccccc23)cc1 | 3.0 | 40.9* | -1.1 | 118.4* | 34.6
COc1cc(/C=N/Nc2nn3cnnc3c3ccccc23)ccc1O | 0.7 | -1.5 | -5.2 | 1.9 | 0.5
COC(=O)C1(CC2CC(c3ccc(Cl)cc3)=NO2)CCN(C(=O)OC(C)(C)C)CC1 (stereo not given) | · | 3.7 | · | · | ·
Cn1c(SCc2ccccc2F)nnc1-c1cnccn1 | -2.1 | -1.0 | -1.8 | -2.2 | -1.1
CCC(C)[C@H](NC(=O)C1CC(=O)N(c2ccc3c(c2)OCCO3)C1)C(=O)N1CCCCC1 (stereo not given in full) | -1.9 | -3.3 | -1.7 | · | ·
Cc1c2c(n3c(nc4ccccc43)c1C#N)N(c1ccccc1)CC2 | 4.0 | · | -5.2 | 79.2* | 16.3
CC(NC(=O)c1ccc(C#N)cc1)C1CC2CCC1C2 (stereo not given) | -0.8 | 6.0 | -1.2 | · | ·
COc1ccc(-c2cc3c(=O)n(CC(=O)NCc4ccccc4OC)ncn3n2)cc1 | -2.2 | 0.4 | -3.2 | · | ·
COc1ccc(C=O)cc1CN1CCCN(Cc2ccccc2F)S1(=O)=O | 0.9 | 4.7 | -2.1 | · | ·
CN1CCc2nc(NC(=O)c3cccc(S(=O)(=O)N4CCc5ccccc54)c3)sc2C1 | -3.9 | 48.1* | -2.7 | 84.5* | 44.7
CN(C)c1ccc(N=Nc2ccc(S(N)(=O)=O)cc2)cc1 | -2.9 | -0.3 | 9.1* | · | ·
Cc1cc2cc(C)c(NCCNC(=O)c3ccccc3Cl)nc2cc1C | 2.6 | ? | -2.7 | -5.3 | -2.7
CN1CCN(C(=O)c2cc(=O)c3cc(Cl)cc(Cl)c3o2)CC1 | 1.2 | 2.0 | -0.9 | · | ·
O=c1cc(N2CCCC2)[nH]c(=O)n1-c1ccc(Cl)cc1 | 0.6 | 59.5* | -3.9 | 0.7 | -88.5
CCOC(=O)C1CCN(C(=O)COC(=O)c2nn(C)c(=O)c3ccccc23)CC1 | · | -1.1 | · | · | ·
CC(O)Cn1c(N2CCCC2)nc2c1c(=O)n(C)c(=O)n2C (stereo not given) | -2.4 | 2.3 | -3.0 | · | ·
SMILES | VIM-2 inhibitor | RanGTP-Imp inh | IMP-1 inh | Runt-SMMHC FRET | Runt-CBFb FRET
CCOC(=O)C1(Cc2cccc(OC)c2)CCN(Cc2cnc(C)s2)CC1 | -2.2 | 45.0* | -1.1 | -1.1 | 2.1
CCCCOc1ccc(C(=O)NCCOc2cccc(OC)c2)cc1 | -1.0 | 0.5 | -3.2 | · | ·
CCCN1C(=O)/C(=C/c2ccncc2)SC1=S | -0.8 | -1.0 | -2.5 | 13.9 | -1.6
O=C(NCc1ccccn1)c1cc2c(ccc3ccccc32)oc1=O | -0.8 | 36.8* | -3.8 | · | 104.1*
COc1ccc(CN2CCNC(=O)C2CC(=O)NCCCC2CCCC2)c(F)c1 (stereo not given) | -2.9 | -0.7 | -2.1 | · | ·
CCOC(=O)C(Sc1ncnc2c1sc1nc(N3CCOCC3)c3c(c12)CCCC3)c1ccccc1 (stereo not given) | -6.2 | · | 6.2* | -3.0 | -0.5
Cn1c(=O)c2nc(NCc3ccccc3)cnc2n(C)c1=O | -0.5 | 75.1* | -1.3 | 37.9 | 11.5
CC1=C(C(=O)Nc2ccccc2C)C(c2ccccc2)NC(=O)N1 (stereo not given) | -0.1 | 4.4 | 4.5* | -1.3 | -0.2
CN(C(=O)COC(=O)c1nc(Cl)ccc1Cl)c1ccccc1 | -3.1 | 2.7 | -2.9 | · | ·
Cc1ccc2oc(=O)c3cc(C(=O)NCCCN4CCCCCC4)sc3c2c1 | 9.6* | 2.8 | 1.3 | · | ·
CCCCc1cc(=O)oc2c(CN3CCN(C)CC3)c(O)ccc12 | -0.6 | 5.9 | -0.6 | · | ·
CSc1ccc(CN2CCC(O)CC2)cc1 | -2.3 | · | -1.4 | · | ·
COc1ccc2nc3c(cc2c1)c(NC(=O)c1cccs1)nn3CC(C)C | 1.4 | 116.1* | -1.8 | 62.7* | 62.3*
Cc1cc2oc(=O)c(CC(=O)O)c(C)c2c2occ(C(C)(C)C)c12 | 10.8* | 0.5 | 3.6 | · | ·
COc1ccc(CCNC(=O)c2cc3c(=O)n4ccccc4nc3n(C3CCCCC3)c2=N)cc1 | -0.7 | 63.4* | -0.8 | · | ·
Cn1nnnc1SC1CC(=O)N(c2ccccc2)C1=O (stereo not given) | 1.7 | 4.2 | -2.2 | 5.2 | 9.8
COCCCn1c(=N)c(C(=O)NCC2CCCO2)cc2c(=O)n3cccc(C)c3nc21 (stereo not given) | 2.3 | 176.9* | 1.5 | 59.6* | 18.8
CCOC(=O)C1=C(CSc2nc3c(cc2C#N)CN(C)CC3)OC(N)=C(C#N)C1c1ccncc1 (stereo not given) | -1.4 | 20.8* | -0.9 | 73.7* | 50.0
COc1ccc(-c2cc(C(=O)OCC(=O)N(C)C)c3ccccc3n2)cc1 | 1.2 | -1.9 | 4.7* | 0.2 | -3.7
CSc1nnc(-c2cc3c(s2)-c2ccccc2CC3)o1 | -3.2 | 6.2 | -2.5 | 11.4 | -4.5
O=[N+]([O-])c1ccc(/C=C/C2=NN(c3ccccc3)C(c3ccco3)C2)cc1 (stereo not given) | 1.9 | · | 0.9 | -237.6 | -33.6
COc1ccc(C(C(=O)NC2CCCCC2)N(Cc2cccnc2)C(=O)c2snc(C(N)=O)c2N)cc1 (stereo not given) | -1.7 | -1.1 | -3.8 | · | ·
O=C(c1cc(-c2ccccc2O)on1)N1CCCCCC1 | -1.3 | 7.1 | -3.4 | · | ·
CCc1cc(=O)oc2c(C)c(O)c(CN3CCCCC3)cc12 | -3.0 | 53.4* | -2.0 | 78.0* | 73.4*
N#C/C(=C\c1c(N2CCCCCC2)nc2ccccn2c1=O)C(=O)NC1CCS(=O)(=O)C1 (stereo not given) | -1.6 | 0.2 | 0.8 | 82.3* | 4.1
C=CCNc1nc(NCc2ccccc2)c(C#N)c2c1CN(C)CC2 | 0.6 | 108.6* | -2.6 | 65.0* | 35.0
CCCCCN(C(=O)CCC(=O)OCCOc1cccc(C)c1)c1c(N)n(CCCC)c(=O)[nH]c1=O | · | 1.4 | · | · | ·
CC1(C)CC(=O)C=C(Nc2ccc(C(=O)O)cc2)C1 | 0.1 | 29.0* | -2.2 | 0.4 | 1.6

Screens as filed in PubChem.
